Structures are written as SMILES.

What is called Tmax is the time from dosing to the highest level. One may read the AUC(0-inf) as the area under the concentration-time curve extrapolated to infinity.

Test system in one series: not listed separately
Kind of series: Tmax in CD1 mouse plasma at 5 mg/kg, po via gavage by HPLC/MS analysis. In kind it is ADME, organism-based.
Conditions: not given
An outline of the steps:
(§1)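 Female CD-1 mice, male SD rats or beagle dogs given 5 mg/kg by iv injection or oral gavage. Formulation was PEG300/propylene glycol/water 55/25/20, pH 6. Blood samples analysed by HPLC–MS/MS; parameters include AUC0-inf extrapolated to infinity and terminal half-life.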
Turning to `Cc1c(Oc2cnc(C(=O)NC(C)CO)cn2)ccc2c1B(O)OC2` (stereo not drawn), the Tmax was found to be 1 h.

Test system in the next series: not listed separately
Kind of series: AUC (0 to infinity) in CD1 mouse at 5 mg/kg, po via gavage by HPLC/MS analysis. The following applies: in vivo. Set-up: dose 5 mg/kg, time infinity, route oral. It is filed as ADME, organism-based.
`Cc1c(Oc2cnc(C(=O)NC(C)CO)cn2)ccc2c1B(O)OC2` (stereo not drawn): the AUC(0-inf) was found to be 33000 ng·h/mL.

Test system in another series: not listed separately
Kind of series: Terminal half life in CD1 mouse at 5 mg/kg, po via gavage by HPLC/MS analysis. It is filed as ADME, organism-based. Conditions: in vivo, read-out: beta t1/2 (converted). An outline of the steps:
as §1
For the molecule `Cc1c(Oc2cnc(C(=O)NC(C)CO)cn2)ccc2c1B(O)OC2` (stereo not drawn), the half-life was 2.7 h.

Test system in a further series: not listed separately
In words: Volume of distribution at steady state in CD1 mouse at 5 mg/kg, iv by HPLC/MS analysis. The following applies: in vivo, read-out: Vdss. It is filed as ADME, organism-based. An outline of the steps: as §1
In the case of `Cc1c(Oc2cnc(C(=O)NC(C)CO)cn2)ccc2c1B(O)OC2` (stereo not drawn), the Vd worked out at 0.603 L/kg.

Test system in a further series: not listed separately
In words: Metabolic stability in human hepatocytes at 22 uM after 44 hrs. In kind it is ADME, cell-based, Hepatocyte.
Conditions: not given
Regarding `Cc1c(Oc2cnc(C(=O)N3CC(O)(C(F)(F)F)C3)cn2)ccc2c1B(O)OC2`, the Stability result was “Stable”.

Test system in the next series: not listed separately
In words: Metabolic stability in rat hepatocytes at 22 uM after 44 hrs. It is filed as ADME, cell-based, Hepatocyte.
Conditions: not given
As for `Cc1c(Oc2cnc(C(=O)N3CC(O)(C(F)(F)F)C3)cn2)ccc2c1B(O)OC2`, the Stability entry is “Stable”.

The test system of another series is Plasmodium berghei. Kind of series: Antimalarial activity against Plasmodium berghei infected in Swiss Webster mouse assessed as mouse survival rate at 100 mg/kg administered once daily via oral gavage for 4 consecutive days beginning 1 hr after infection measured on day 4 post infection relative to control.
Conditions: not given
It is filed as functional. The method, boiled down:
(§2)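 Mice given an intraperitoneal injection of P. berghei-infected erythrocytes taken from a previously infected animal. Oral dosing once daily for 4 consecutive days, starting 1 h after infection. Vehicle: polyethylene glycol 300/propylene glycol/water (weight ratio 55/25/20). Percent survival recorded daily from day 4 to day 20. Chloroquine 30 mg/kg and vehicle-only groups served as controls.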
As to `Cc1c(Oc2cnc(C(=O)N3CC(O)(C(F)(F)F)C3)cn2)ccc2c1B(O)OC2`, the survival at 100 mg/kg worked out at 100%.
Still for that read-out and setting: the value for `Cc1c(Oc2cnc(C(=O)NC(C)CO)cn2)ccc2c1B(O)OC2` (stereo not drawn) was 100%.

For another series, the system named is Plasmodium berghei. In words: Antimalarial activity against Plasmodium berghei infected in Swiss Webster mouse assessed as mouse survival rate at 3.7 mg/kg administered once daily via oral gavage for 4 consecutive days beginning 1 hr after infection measured on day 4 post infection relative to control. In kind it is functional.
Conditions: not given
The method, boiled down: (§3)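 P. berghei-infected erythrocytes taken from a previously infected mouse were injected intraperitoneally. Oral dosing, once daily for 4 consecutive days, began 1 h after infection, in polyethylene glycol 300/propylene glycol/water (55/25/20 by weight). Chloroquine at 30 mg/kg was the positive control, with a vehicle-only group. Percent survival was recorded daily from day 4 to day 20.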
In the case of `Cc1c(Oc2cnc(C(=O)N3CC(O)(C(F)(F)F)C3)cn2)ccc2c1B(O)OC2`, the survival at 3.7 mg/kg amounted to 100%.

Another series deals with Plasmodium berghei. Kind of series: Antimalarial activity against Plasmodium berghei infected in Swiss Webster mouse assessed as mouse survival rate at 33 mg/kg administered once daily via oral gavage for 4 consecutive days beginning 1 hr after infection measured on day 5 post infection relative to control.
Conditions: not given
In kind it is functional. The method, boiled down:
as §3
As for `Cc1c(Oc2cnc(C(=O)N3CC(O)(C(F)(F)F)C3)cn2)ccc2c1B(O)OC2`, the survival at 33 mg/kg stood at 100%.
As for `Cc1c(Oc2cnc(C(=O)NC(C)CO)cn2)ccc2c1B(O)OC2` (stereo not drawn), the survival at 33 mg/kg worked out at 100%.

Another series concerns Plasmodium berghei. In words: Antimalarial activity against Plasmodium berghei infected in Swiss Webster mouse assessed as mouse survival rate at 33 mg/kg administered once daily via oral gavage for 4 consecutive days beginning 1 hr after infection measured on day 6 post infection relative to control. In kind it is functional.
Conditions: not given
The method, boiled down: as §3
For the molecule `Cc1c(Oc2cnc(C(=O)N3CC(O)(C(F)(F)F)C3)cn2)ccc2c1B(O)OC2`, the survival at 33 mg/kg was determined as 100%.
Still for that read-out and setting: the value for `Cc1c(Oc2cnc(C(=O)NC(C)CO)cn2)ccc2c1B(O)OC2` (stereo not drawn) was 100%.

The test system of a further series is Plasmodium berghei. Kind of series: Antimalarial activity against Plasmodium berghei infected in Swiss Webster mouse assessed as mouse survival rate at 11 mg/kg administered once daily via oral gavage for 4 consecutive days beginning 1 hr after infection measured on day 6 post infection relative to control. In kind it is functional.
Conditions: not given
An outline of the steps: as §3
In the case of `Cc1c(Oc2cnc(C(=O)N3CC(O)(C(F)(F)F)C3)cn2)ccc2c1B(O)OC2`, the survival at 11 mg/kg amounted to 100%.
As for `Cc1c(Oc2cnc(C(=O)NC(C)CO)cn2)ccc2c1B(O)OC2` (stereo not drawn), the survival at 11 mg/kg was found to be 40%.

For the next series, the system named is Plasmodium berghei. In words: Antimalarial activity against Plasmodium berghei infected in Swiss Webster mouse assessed as mouse survival rate at 0.1 mg/kg administered once daily via oral gavage for 4 consecutive days beginning 1 hr after infection measured on day 6 post infection relative to control. It is filed as functional.
Conditions: not given
An outline of the steps: as §2
Regarding `Cc1c(Oc2cnc(C(=O)N3CC(O)(C(F)(F)F)C3)cn2)ccc2c1B(O)OC2`, the survival at 0.1 mg/kg was 100%.

Another series relates to Plasmodium berghei. Kind of series: Antimalarial activity against Plasmodium berghei infected in Swiss Webster mouse assessed as mouse survival rate at 100 mg/kg administered once daily via oral gavage for 4 consecutive days beginning 1 hr after infection measured on day 7 post infection relative to control. In kind it is functional.
Conditions: not given
An outline of the steps:
as §2
As to `Cc1c(Oc2cnc(C(=O)N3CC(O)(C(F)(F)F)C3)cn2)ccc2c1B(O)OC2`, the survival at 100 mg/kg came out at 100%.
Still for that read-out and setting: as for `Cc1c(Oc2cnc(C(=O)NC(C)CO)cn2)ccc2c1B(O)OC2` (stereo not drawn), the figure is 100%.

A further series deals with Plasmodium berghei. Kind of series: Antimalarial activity against Plasmodium berghei infected in Swiss Webster mouse assessed as mouse survival rate at 33 mg/kg administered once daily via oral gavage for 4 consecutive days beginning 1 hr after infection measured on day 7 post infection relative to control. It is filed as functional.
Conditions: not given
An outline of the steps: as §3
Turning to `Cc1c(Oc2cnc(C(=O)N3CC(O)(C(F)(F)F)C3)cn2)ccc2c1B(O)OC2`, the survival at 33 mg/kg is 100%.
The same measure, in the same setting: as for `Cc1c(Oc2cnc(C(=O)NC(C)CO)cn2)ccc2c1B(O)OC2` (stereo not drawn), the figure is 100%.

The next series deals with Plasmodium berghei. Kind of series: Antimalarial activity against Plasmodium berghei infected in Swiss Webster mouse assessed as mouse survival rate at 11 mg/kg administered once daily via oral gavage for 4 consecutive days beginning 1 hr after infection measured on day 8 post infection relative to control.
Conditions: not given
In kind it is functional. The method, boiled down:
as §3
`Cc1c(Oc2cnc(C(=O)N3CC(O)(C(F)(F)F)C3)cn2)ccc2c1B(O)OC2`: the survival at 11 mg/kg came to 0%.
For `Cc1c(Oc2cnc(C(=O)NC(C)CO)cn2)ccc2c1B(O)OC2` (stereo not drawn), the survival at 11 mg/kg stood at 0%.

Another series relates to Plasmodium berghei. In words: Antimalarial activity against Plasmodium berghei infected in Swiss Webster mouse assessed as mouse survival rate at 33 mg/kg administered once daily via oral gavage for 4 consecutive days beginning 1 hr after infection measured on day 9 post infection relative to control. In kind it is functional.
Conditions: not given
An outline of the steps:
as §3
As to `Cc1c(Oc2cnc(C(=O)N3CC(O)(C(F)(F)F)C3)cn2)ccc2c1B(O)OC2`, the survival at 33 mg/kg was determined as 100%.

The subject of the next series is Plasmodium berghei. Kind of series: Antimalarial activity against Plasmodium berghei infected in Swiss Webster mouse assessed as mouse survival rate at 33 mg/kg administered once daily via oral gavage for 4 consecutive days beginning 1 hr after infection measured on day 10 post infection relative to control.
Conditions: not given
In kind it is functional. An outline of the steps:
as §3
For `Cc1c(Oc2cnc(C(=O)N3CC(O)(C(F)(F)F)C3)cn2)ccc2c1B(O)OC2`, the survival at 33 mg/kg turned out to be 50%.

In a further series the test system is Plasmodium berghei. In words: Antimalarial activity against Plasmodium berghei infected in Swiss Webster mouse assessed as mouse survival rate at 100 mg/kg administered once daily via oral gavage for 4 consecutive days beginning 1 hr after infection measured on day 11 post infection relative to control. It is filed as functional.
Conditions: not given
The method, boiled down: as §2
Consider `Cc1c(Oc2cnc(C(=O)N3CC(O)(C(F)(F)F)C3)cn2)ccc2c1B(O)OC2`, for which the survival at 100 mg/kg came to 100%.
The same measure, in the same setting: the value for `Cc1c(Oc2cnc(C(=O)NC(C)CO)cn2)ccc2c1B(O)OC2` (stereo not drawn) was 40%.

A further series has as its system Plasmodium berghei. Kind of series: Antimalarial activity against Plasmodium berghei infected in Swiss Webster mouse assessed as mouse survival rate at 100 mg/kg administered once daily via oral gavage for 4 consecutive days beginning 1 hr after infection measured on day 12 post infection relative to control. In kind it is functional.
Conditions: not given
An outline of the steps:
as §2
With `Cc1c(Oc2cnc(C(=O)N3CC(O)(C(F)(F)F)C3)cn2)ccc2c1B(O)OC2`, the survival at 100 mg/kg came out at 100%.
The same measure, in the same setting: as for `Cc1c(Oc2cnc(C(=O)NC(C)CO)cn2)ccc2c1B(O)OC2` (stereo not drawn), the figure is 0%.

The next series deals with Plasmodium berghei. Kind of series: Antimalarial activity against Plasmodium berghei infected in Swiss Webster mouse assessed as mouse survival rate at 33 mg/kg administered once daily via oral gavage for 4 consecutive days beginning 1 hr after infection measured on day 12 post infection relative to control. It is filed as functional.
Conditions: not given
An outline of the steps:
as §3
Turning to `Cc1c(Oc2cnc(C(=O)N3CC(O)(C(F)(F)F)C3)cn2)ccc2c1B(O)OC2`, the survival at 33 mg/kg was 50%.

The subject of the next series is Plasmodium berghei. Kind of series: Antimalarial activity against Plasmodium berghei infected in Swiss Webster mouse assessed as mouse survival rate at 100 mg/kg administered once daily via oral gavage for 4 consecutive days beginning 1 hr after infection measured on day 13 post infection relative to control.
Conditions: not given
It is filed as functional. An outline of the steps: as §2
Take `Cc1c(Oc2cnc(C(=O)N3CC(O)(C(F)(F)F)C3)cn2)ccc2c1B(O)OC2`: the survival at 100 mg/kg turned out to be 100%.

The subject of the next series is Plasmodium berghei. In words: Antimalarial activity against Plasmodium berghei infected in Swiss Webster mouse assessed as mouse survival rate at 33 mg/kg administered once daily via oral gavage for 4 consecutive days beginning 1 hr after infection measured on day 13 post infection relative to control. In kind it is functional.
Conditions: not given
The method, boiled down: as §3
Take `Cc1c(Oc2cnc(C(=O)N3CC(O)(C(F)(F)F)C3)cn2)ccc2c1B(O)OC2`: the survival at 33 mg/kg is 50%.

Another series deals with Plasmodium berghei. In words: Antimalarial activity against Plasmodium berghei infected in Swiss Webster mouse assessed as mouse survival rate at 33 mg/kg administered once daily via oral gavage for 4 consecutive days beginning 1 hr after infection measured on day 14 post infection relative to control. It is filed as functional.
Conditions: not given
An outline of the steps: as §3
As for `Cc1c(Oc2cnc(C(=O)N3CC(O)(C(F)(F)F)C3)cn2)ccc2c1B(O)OC2`, the survival at 33 mg/kg was determined as 0%.

The subject of a further series is Plasmodium falciparum. Kind of series: Antimalarial activity against Plasmodium falciparum 3D7 0087/N9 infected in NOD/SCID IL2R gamma null mouse assessed as reduction in parasitemia administered once daily via oral gavage for 4 consecutive days measured on day 4 post infection. In kind it is functional. The following applies: 3D7 0087/N9, po, 96 h. The method, boiled down: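 Human-erythrocyte-engrafted NODscidIL2Rγnull mice carrying P. falciparum Pf3D70087/N9 in peripheral blood; compound given orally once daily for four consecutive days.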
In the case of `Cc1c(Oc2cnc(C(=O)N3CC(O)(C(F)(F)F)C3)cn2)ccc2c1B(O)OC2`, the ED90 was under 5 mg/kg.

For the origin of these results see ChEMBL document CHEMBL4038305, “Benzoxaborole Antimalarial Agents. Part 5. Lead Optimization of Novel Amide Pyrazinyloxy Benzoxaboroles and Identification of a Preclinical Candidate” (J Med Chem, 2017).
